Test results: ChEMBL document CHEMBL3580589, “Discovery of Quinazoline-Based Fluorescent Probes to α1-Adrenergic Receptors” (ACS Med Chem Lett, 2015)
The source made the active and inactive calls. No cut-off for these calls is given here.

Assays:
[1] = target: T1, Alpha-1D adrenergic receptor (Homo sapiens, UniProt P25100); test: Displacement of [3H]-Prazosin from human alpha-1D adrenergic receptor transfected in CHO cell membranes after 2 hrs by microplate scintillation counting analysis
T1 sequence (P25100 whole entry): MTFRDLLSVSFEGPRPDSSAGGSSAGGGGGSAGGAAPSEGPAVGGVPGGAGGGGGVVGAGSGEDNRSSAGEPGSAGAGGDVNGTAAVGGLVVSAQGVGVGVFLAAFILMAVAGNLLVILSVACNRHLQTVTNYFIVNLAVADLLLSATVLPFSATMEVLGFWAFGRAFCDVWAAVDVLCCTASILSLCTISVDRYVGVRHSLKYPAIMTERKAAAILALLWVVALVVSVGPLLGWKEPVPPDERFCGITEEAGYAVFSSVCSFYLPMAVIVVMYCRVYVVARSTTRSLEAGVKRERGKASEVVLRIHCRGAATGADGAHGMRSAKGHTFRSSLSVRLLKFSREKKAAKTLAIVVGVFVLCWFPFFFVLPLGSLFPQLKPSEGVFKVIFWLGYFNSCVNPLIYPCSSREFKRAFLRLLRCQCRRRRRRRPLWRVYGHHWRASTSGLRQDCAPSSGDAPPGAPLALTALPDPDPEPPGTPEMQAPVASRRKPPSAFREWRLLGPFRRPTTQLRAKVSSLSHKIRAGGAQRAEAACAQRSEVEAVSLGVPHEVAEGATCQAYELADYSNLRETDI
Method in brief: (§1)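 Radioligand competition binding used [3H]prazosin on membranes from CHO cells transfected with human cloned α1A-, α1B- or α1D-adrenoceptors.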

[2] = Cytotoxicity against HEK293A cells transfected with alpha-1A adrenergic receptor assessed as cell viability by sulforhodamine B assay; format: cell-based; settings: Homo sapiens, HEK293-A
Method in brief: (§2)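 Standard sulforhodamine B colorimetric assay in HEK293A cells stably transfected with α1A-AR or α1D-AR.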

[3] = Cytotoxicity against HEK293A cells transfected with alpha-1D adrenergic receptor assessed as cell viability by sulforhodamine B assay; format: cell-based; settings: Homo sapiens, HEK293-A; method in brief: as §2
[4] = target: T2, Alpha-1A adrenergic receptor (Homo sapiens) (UniProt P35348); test: Binding affinity to alpha-1A adrenergic receptor (unknown origin) transfected in HEK293A cells at 15 nM measured 5 mins post wash out by DiD dye-based confocal microscopic analysis; format: cell-based; settings: HEK293-A
T2 sequence (whole entry): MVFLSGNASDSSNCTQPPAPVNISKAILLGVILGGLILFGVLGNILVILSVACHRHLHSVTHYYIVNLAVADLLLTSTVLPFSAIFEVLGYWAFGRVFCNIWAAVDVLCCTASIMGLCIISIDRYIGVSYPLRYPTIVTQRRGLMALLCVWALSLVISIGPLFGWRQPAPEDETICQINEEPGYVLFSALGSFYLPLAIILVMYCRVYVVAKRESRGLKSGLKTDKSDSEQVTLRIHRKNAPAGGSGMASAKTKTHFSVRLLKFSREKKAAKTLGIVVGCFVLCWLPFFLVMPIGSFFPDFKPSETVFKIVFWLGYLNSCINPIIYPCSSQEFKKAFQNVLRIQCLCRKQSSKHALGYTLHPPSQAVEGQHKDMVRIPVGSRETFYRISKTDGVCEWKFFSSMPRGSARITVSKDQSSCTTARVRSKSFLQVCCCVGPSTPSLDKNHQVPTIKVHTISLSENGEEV
Method in brief: (§3)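 HEK293A cells stably transfected with α1A-AR or α1D-AR, or untransfected HEK293A cells, were incubated with the probe at 15 nM plus the membrane dye DiD for 5 min at 37 °C. Cells were washed immediately and imaged by confocal fluorescence microscopy at identical exposure times.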

[5] = target: T3, Alpha-1D adrenergic receptor (Homo sapiens) (UniProt P25100); test: Binding affinity to alpha-1D adrenergic receptor (unknown origin) transfected in HEK293A cells at 15 nM measured 5 mins post wash out by DiD dye-based confocal microscopic analysis; format: cell-based; settings: HEK293-A; method in brief: as §3
T3 sequence (whole entry): T1 sequence (P25100 whole entry)

[6] = target: T2, Alpha-1A adrenergic receptor (Homo sapiens); test: Binding affinity to alpha-1A adrenergic receptor (unknown origin) transfected in HEK293A cells at 15 nM measured 5 mins post wash out by DiD dye-based confocal microscopic analysis in presence of alpha1 adrenergic receptor antagonist tamsulosin; format: cell-based; settings: HEK293-A
Method in brief: (§4)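 α1A-AR- or α1D-AR-transfected HEK293A cells were incubated with the probe at 15 nM, DiD and tamsulosin at 300 nM as competitor for 5 min at 37 °C. Cells were washed immediately and imaged by confocal microscopy at identical exposure.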

[7] = target: T3, Alpha-1D adrenergic receptor (Homo sapiens); test: Binding affinity to alpha-1D adrenergic receptor (unknown origin) transfected in HEK293A cells at 15 nM measured 5 mins post wash out by DiD dye-based confocal microscopic analysis in presence of alpha1 adrenergic receptor antagonist tamsulosin; format: cell-based; settings: HEK293-A; method in brief: as §4
[8] = Drug uptake in HEK293A cells at 15 nM measured 5 mins post wash out by DiD dye-based confocal microscopic analysis; format: ADME, cell-based; settings: human, hek293-a, 0.015 µM; method in brief: as §3
[9] = target: T4, Alpha-1A adrenergic receptor (Homo sapiens, UniProt P35348); test: Displacement of [3H]-Prazosin from human alpha-1A adrenergic receptor transfected in CHO cell membranes after 2 hrs by microplate scintillation counting analysis; method in brief: as §1
T4 sequence (P35348 whole entry): T2 sequence (whole entry)

[10] = target: T5, Alpha-1B adrenergic receptor (Homo sapiens, UniProt P35368); test: Displacement of [3H]-Prazosin from human alpha-1B adrenergic receptor transfected in CHO cell membranes after 2 hrs by microplate scintillation counting analysis; method in brief: as §1
T5 sequence (P35368 whole entry): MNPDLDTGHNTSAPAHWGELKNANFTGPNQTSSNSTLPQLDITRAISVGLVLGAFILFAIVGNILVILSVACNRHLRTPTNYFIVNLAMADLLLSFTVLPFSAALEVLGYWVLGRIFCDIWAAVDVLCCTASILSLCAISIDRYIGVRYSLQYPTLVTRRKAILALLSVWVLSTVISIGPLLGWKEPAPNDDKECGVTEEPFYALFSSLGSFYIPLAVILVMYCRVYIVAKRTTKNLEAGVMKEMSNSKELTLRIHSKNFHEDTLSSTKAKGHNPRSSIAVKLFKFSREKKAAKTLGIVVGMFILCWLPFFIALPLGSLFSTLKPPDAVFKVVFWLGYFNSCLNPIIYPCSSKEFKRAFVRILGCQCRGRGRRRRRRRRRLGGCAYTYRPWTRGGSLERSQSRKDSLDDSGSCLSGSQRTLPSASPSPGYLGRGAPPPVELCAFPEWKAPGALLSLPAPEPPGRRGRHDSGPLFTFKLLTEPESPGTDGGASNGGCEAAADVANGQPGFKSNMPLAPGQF

[11] = Drug uptake in plasma membrane of HEK293A cells transfected with alpha-1A adrenergic receptor at 50 nM measured 5 mins post wash out by DiD dye-based confocal microscopic analysis; format: ADME; settings: human, hek293-a, 0.05 µM
Method in brief: (§5)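 α1A-AR- or α1D-AR-transfected HEK293A cells, or untransfected HEK293A cells as the receptor-free control, were incubated with the probe plus DiD (red, colocalization) for 5 min at 37 °C. Probe signal was compared with the DiD-stained surface for subcellular localization by fluorescence microscopy.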

[12] = Drug uptake in cytoplasm of HEK293A cells transfected with alpha-1D adrenergic receptor at 50 nM measured 5 mins post wash out by DiD dye-based confocal microscopic analysis; format: ADME, cell-based; settings: human, hek293-a, 0.05 µM; method in brief: as §5
[13] = Drug uptake in plasma membrane of HEK293A cells transfected with alpha-1D adrenergic receptor at 50 nM measured 5 mins post wash out by DiD dye-based confocal microscopic analysis; format: ADME, cell membranes; settings: human, hek293-a, 0.05 µM; method in brief: as §5
[14] = target: T2, Alpha-1A adrenergic receptor (Homo sapiens); test: Binding affinity to alpha-1A adrenergic receptor (unknown origin) transfected in HEK293A cells at 20 nM after 5 mins by DiD dye-based confocal microscopic analysis; format: cell-based; settings: HEK293-A; method in brief: as §5
[15] = target: T2, Alpha-1A adrenergic receptor (Homo sapiens); test: Binding affinity to alpha-1A adrenergic receptor (unknown origin) transfected in HEK293A cells at 20 nM after 5 mins by DiD dye-based confocal microscopic analysis in presence of alpha1 adrenergic receptor antagonist tamsulosin; format: cell-based; settings: HEK293-A
Method in brief: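 Transfected HEK293A cells expressing α1A-AR or α1D-AR were incubated with the probe, DiD and tamsulosin as competing α1-AR antagonist for 5 min at 37 °C. Fluorescence labelling was imaged by confocal microscopy.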

[16] = Drug uptake in HEK293A cells at 20 nM after 5 mins by DiD dye-based confocal microscopic analysis; format: ADME, cell-based; settings: human, hek293-a, 0.02 µM; method in brief: as §5

SMILES	IC50 [1] [nM]	IC50 [2] [nM]	IC50 [3] [nM]	Activity [4]	Activity [5]	Activity [6]	Activity [7]	Drug uptake [8]	IC50 [9] [nM]	Ki [9] [nM]	IC50 [10] [nM]	Drug uptake [11]	Drug uptake [12]	Drug uptake [13]	Ki [1] [nM]	Activity [14]	Activity [15]	Ki [10] [nM]	Drug uptake [16]
COc1cc2nc(N3CCN(C(=O)c4cc5ccc(O)cc5oc4=O)CC3)nc(N)c2cc1OC	< 5	> 100000	> 100000	Active	Active	inactive	inactive	Active	3.9	2.1	< 5	Active	Active	Active					
CCN(CC)c1ccc2cc(-n3cc(CN4CCN(c5nc(N)c6cc(OC)c(OC)cc6n5)CC4)nn3)c(=O)oc2c1	45.2	26000	17000						52.4	29.9	52.4				27.5	Active	inactive	29.9	Active
COc1cc2nc(N3CCN(C(=O)C4COc5ccccc5O4)CC3)nc(N)c2cc1OC (configuration not stated) [DOXAZOSIN]		19000	22000																
